Data set [1] is described as follows: Acute toxicity in mouse assessed as increase in CK19-positive cells at 1 mg/kg,ip administrated once a daily for 3 weeks by H and E staining based immunohistochemical analysis relative to control. Type of data set: organism-based, Liver. To be noted: in vivo, 504 h. In short, it runs like this:
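Postnatal mice dosed from 10 days of age with vehicle or 1 mg/kg once per day for 21 days (3 weeks). Vehicle is 0.1% citric acid aqueous solution containing 20% Kolliphor HS 15. Liver sections stained with H&E and by IHC for CK19 and BrdU, with positive cells quantified (n = 3). Liver/body weight ratio recorded (n = 4). Values are means ± SD versus vehicle, Student's t test.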

The target of data set [2] is Serine/threonine-protein kinase D1 (Homo sapiens) (UniProt Q15139). The experiment in a line: Inhibition of PRKD1 (unknown origin) assessed as remaining activity at 1 uM by Kinome scan method relative to control.
Data set [3] relates to Mus musculus. The experiment in a line: Protection against APAP induced liver injury in mouse assessed as decrease in ALT level at 1 mg/kg, ip administered at 1.5 hrs in the presence of NAC. Type of data set: functional, organism-based. To be noted: Serum.
The subject of data set [4] is HepG2. Put plainly: Induction of apoptosis in human HepG2 cells overexpressing MST2 assessed as viable cells at 3 uM by annexinV staining (Rvb =84.2 %). Format: functional. To be noted: read-out: Activity.
A short description of data set [5]: Acute toxicity in wild-type mouse assessed as cell proliferation in liver at 3 mg/kg,ip administrated daily for 7 days by Ki67 staining. Format: organism-based. Conditions: in vivo, 168 h, time 7 day. The method in brief: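 Wild-type mice received vehicle or 3 mg/kg i.p. daily for 7 days. Ki67 staining of sections from various tissues with quantification of positive cells, n = 6; means ± SD, Student's t test. Daily weights, physical activity and serum chemistry were also monitored.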

The target of data set [6] is Activated CDC42 kinase 1 (Homo sapiens) (UniProt Q07912). The experiment in a line: Inhibition of TNK2 (unknown origin) assessed as remaining activity at 1 uM by Kinome scan method relative to control.
Data set [7] deals with Mitogen-activated protein kinase kinase kinase kinase 2 (Homo sapiens) (UniProt Q12851). Put plainly: Inhibition of MAP4K2 (unknown origin) assessed as remaining activity at 1 uM by Kinome scan method relative to control.
Data set [8] has as its system Fibroblast growth factor receptor 3 (Homo sapiens), P22607 [G697C]. Put plainly: Inhibition of FGFR3 G697C mutant (unknown origin) assessed as remaining activity at 1 uM by Kinome scan method relative to control.
Data set [9] concerns Tyrosine-protein kinase ABL1 (Homo sapiens), P00519 [H396P]. The experiment in a line: Inhibition of ABL1 H396P mutant (unknown origin) assessed as remaining activity at 1 uM by Kinome scan method relative to control. The method in brief:
(§1)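 Active-site-dependent competition-binding (KINOMEscan) panel of 468 kinases, test compound at 1 μM (from a 10 mM DMSO stock). Read-out is ctrl% = (test signal − positive control signal)/(negative control signal − positive control signal) × 100. DMSO is the negative control (100%) and a control compound is the positive control (0%). Lower ctrl% means tighter binding.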

The test system of data set [10] is Mus musculus. The experiment in a line: Anti-colitis activity against DSS-induced mouse assessed as high BrdU incorporation at 1 mg/kg, ip administrated daily for 8 days by IHC staining. Type of data set: functional, organism-based. Conditions: Colon, time 8.0 day. The method in brief:
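Wild-type mice received oral DSS for 7 days with vehicle or 1 mg/kg daily. Colon sections were stained by IHC for YAP, BrdU and Ki67, and positive cells were quantified per animal. Means ± SD, n = 10, Student's t test.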

The nature of data set [11]: Acute toxicity in wild-type mouse assessed as ratio of liver weight to body weight at 1 mg/kg,ip administrated twice daily for 7 days. Type of data set: organism-based. To be noted: in vivo, 168 h, time 7 day. In short, it runs like this: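 Wild-type mice underwent two-thirds partial hepatectomy with vehicle or 1 mg/kg i.p. twice per day, starting with a dose before surgery. Liver/body weight ratio was followed over postoperative days, n = 5; means ± SD.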

Data set [12] concerns the target Serine/threonine-protein kinase mTOR (Homo sapiens) (UniProt P42345). The experiment in a line: Inhibition of MTOR (unknown origin) assessed as remaining activity at 1 uM by Kinome scan method relative to control.
In data set [13] the target is Tyrosine-protein kinase SYK (Homo sapiens) (UniProt P43405). Put plainly: Inhibition of SYK (unknown origin) assessed as remaining activity at 1 uM by Kinome scan method relative to control.
The species entered for a further data set is Homo sapiens. Put plainly: Inhibition of recombinant His-tagged full-length MST1 Y101F/D109A mutant (unknown origin) expressing in Escherichia coli assessed as GST-tagged MOB1 phosphorylation level at 0.01 to 1 uM incubated for 15 min by immunoblot analysis. To be noted: dose 0.01-1 µM.
The target in data set [14] is RAC-beta serine/threonine-protein kinase (Homo sapiens) (UniProt P31751). Put plainly: Inhibition of AKT2 (unknown origin) assessed as remaining activity at 1 uM by Kinome scan method relative to control. The method in brief:
as §1

Data set [15] deals with Serine/threonine-protein kinase 24 (Homo sapiens, UniProt Q9Y6E0). The experiment in a line: Inhibition of MST3 (unknown origin) assessed as remaining activity at 1 uM by Kinome scan method relative to control.
The subject of data set [16] is HepG2. Put plainly: Induction of apoptosis in human HepG2 cells assessed as necrosis cells at 3 uM by annexinV staining (Rvb =0.04 %). Type of data set: functional.
Data set [17] has as its target Serine/threonine-protein kinase PLK1 (Homo sapiens) (UniProt P53350). Put plainly: Inhibition of PLK1 (unknown origin) assessed as remaining activity at 1 uM by Kinome scan method relative to control.
For data set [18], the target named is Peripheral plasma membrane protein CASK (Homo sapiens) (UniProt O14936). The experiment in a line: Inhibition of CASK (unknown origin) assessed as remaining activity at 1 uM by Kinome scan method relative to control. In short, it runs like this: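 Active-site-dependent competition-binding profiling (KINOMEscan) at 1 μM against a 468-kinase panel; compound supplied from a 10 mM DMSO stock. Read-out is ctrl% = (test signal − positive control signal)/(negative control signal − positive control signal) × 100. DMSO is the negative control (100%) and a control compound the positive control (0%). Lower ctrl% means tighter binding.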

The test system of data set [19] is Mus musculus. The experiment in a line: In vivo inhibition of MST1/2 in wild-type Mst1fl/fl Mst2fl/fl mouse assessed as high in CTGF mRNA level at 1 mg/kg, ip administrated daily for 7 days by RT-PCR analysis. Format: functional, organism-based. To be noted: Liver, time 7.0 day.
In data set [20] the target is Ribosomal protein S6 kinase alpha-3 (Homo sapiens) (UniProt P51812). Put plainly: Inhibition of N-terminal kinase domain RSK2 (unknown origin) assessed as remaining activity at 1 uM by Kinome scan method relative to control.
For data set [21], the target named is Proto-oncogene tyrosine-protein kinase Src (Homo sapiens) (UniProt P12931). Put plainly: Inhibition of SRC (unknown origin) assessed as remaining activity at 1 uM by Kinome scan method relative to control.
In data set [22] the test system is Mus musculus. Put plainly: Protection against APAP induced liver injury in mouse assessed as continual expansion of centrilobular necrotic lesions at 1 mg/kg, ip administered at 2.5 hrs by H&E staining. Format: functional, organism-based.
In data set [23] the test system is Phosphatidylinositol 4,5-bisphosphate 3-kinase catalytic subunit alpha isoform (Homo sapiens), P42336 [H1047L]. The experiment in a line: Inhibition of PIK3CA H1047L mutant (unknown origin) assessed as remaining activity at 1 uM by Kinome scan method relative to control.

Active and inactive are the calls of the source. The calls are words filed in the database; no cut-off is given here.

Sequence of Proto-oncogene tyrosine-protein kinase Src (Homo sapiens) (P12931 2-536 limits assumed): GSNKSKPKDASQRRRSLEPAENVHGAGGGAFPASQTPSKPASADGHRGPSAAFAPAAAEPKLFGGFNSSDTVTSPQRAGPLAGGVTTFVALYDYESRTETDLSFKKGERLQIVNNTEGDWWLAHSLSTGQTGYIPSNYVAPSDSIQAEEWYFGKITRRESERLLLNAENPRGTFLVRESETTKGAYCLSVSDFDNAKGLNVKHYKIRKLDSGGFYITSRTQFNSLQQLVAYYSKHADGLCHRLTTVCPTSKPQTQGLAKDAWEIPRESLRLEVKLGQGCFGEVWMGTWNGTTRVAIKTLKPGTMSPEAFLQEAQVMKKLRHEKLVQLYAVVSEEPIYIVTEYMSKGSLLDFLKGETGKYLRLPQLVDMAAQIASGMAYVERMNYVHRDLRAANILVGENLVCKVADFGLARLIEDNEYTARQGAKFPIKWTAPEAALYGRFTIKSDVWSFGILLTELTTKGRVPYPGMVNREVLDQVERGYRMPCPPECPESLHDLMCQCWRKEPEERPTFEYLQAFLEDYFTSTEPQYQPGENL
Sequence of RAC-beta serine/threonine-protein kinase (Homo sapiens) (P31751 whole entry): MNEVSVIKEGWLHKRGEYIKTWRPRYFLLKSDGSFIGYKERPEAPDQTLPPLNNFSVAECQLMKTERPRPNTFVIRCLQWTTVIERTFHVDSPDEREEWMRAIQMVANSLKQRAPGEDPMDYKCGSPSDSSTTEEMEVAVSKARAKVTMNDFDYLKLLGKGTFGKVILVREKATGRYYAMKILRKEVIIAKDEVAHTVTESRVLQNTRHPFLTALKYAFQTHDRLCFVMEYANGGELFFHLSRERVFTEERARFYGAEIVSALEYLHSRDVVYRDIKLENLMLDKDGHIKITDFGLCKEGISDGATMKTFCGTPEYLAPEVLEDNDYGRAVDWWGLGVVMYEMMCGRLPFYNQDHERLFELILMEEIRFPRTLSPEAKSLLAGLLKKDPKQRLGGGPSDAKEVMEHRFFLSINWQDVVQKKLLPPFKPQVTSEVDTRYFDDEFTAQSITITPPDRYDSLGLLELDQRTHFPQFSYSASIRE
Sequence of Serine/threonine-protein kinase 24 (Q9Y6E0 whole entry, looked up): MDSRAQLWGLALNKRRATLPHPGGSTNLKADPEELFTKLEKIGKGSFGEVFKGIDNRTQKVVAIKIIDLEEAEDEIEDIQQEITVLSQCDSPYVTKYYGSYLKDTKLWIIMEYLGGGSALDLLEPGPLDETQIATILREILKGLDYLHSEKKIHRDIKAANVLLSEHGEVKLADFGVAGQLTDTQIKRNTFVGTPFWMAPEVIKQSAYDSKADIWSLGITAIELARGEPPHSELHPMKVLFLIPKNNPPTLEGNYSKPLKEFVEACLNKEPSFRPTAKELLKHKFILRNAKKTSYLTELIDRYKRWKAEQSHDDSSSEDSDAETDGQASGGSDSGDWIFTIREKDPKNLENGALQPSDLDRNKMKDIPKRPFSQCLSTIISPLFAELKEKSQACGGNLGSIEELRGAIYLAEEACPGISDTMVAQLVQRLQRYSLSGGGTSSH
Sequence of Serine/threonine-protein kinase PLK1 (Homo sapiens) (P53350 whole entry): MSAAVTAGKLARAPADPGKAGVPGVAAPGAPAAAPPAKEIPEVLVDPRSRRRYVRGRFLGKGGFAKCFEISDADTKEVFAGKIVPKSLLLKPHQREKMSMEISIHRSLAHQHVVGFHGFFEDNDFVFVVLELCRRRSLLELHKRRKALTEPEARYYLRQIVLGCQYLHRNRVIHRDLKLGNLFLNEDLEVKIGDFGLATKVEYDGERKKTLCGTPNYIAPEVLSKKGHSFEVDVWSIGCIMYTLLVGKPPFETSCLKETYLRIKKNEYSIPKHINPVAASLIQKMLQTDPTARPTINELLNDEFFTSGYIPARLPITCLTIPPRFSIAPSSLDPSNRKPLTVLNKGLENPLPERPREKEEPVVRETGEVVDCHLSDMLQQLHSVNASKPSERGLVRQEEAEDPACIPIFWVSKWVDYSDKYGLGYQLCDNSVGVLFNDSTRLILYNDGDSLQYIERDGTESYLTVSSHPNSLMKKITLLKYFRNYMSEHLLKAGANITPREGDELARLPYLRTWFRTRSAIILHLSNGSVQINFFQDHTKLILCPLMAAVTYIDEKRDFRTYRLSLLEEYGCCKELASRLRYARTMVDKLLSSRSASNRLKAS
Sequence of Ribosomal protein S6 kinase alpha-3 (Homo sapiens) (P51812 whole entry, the tested form may be a part): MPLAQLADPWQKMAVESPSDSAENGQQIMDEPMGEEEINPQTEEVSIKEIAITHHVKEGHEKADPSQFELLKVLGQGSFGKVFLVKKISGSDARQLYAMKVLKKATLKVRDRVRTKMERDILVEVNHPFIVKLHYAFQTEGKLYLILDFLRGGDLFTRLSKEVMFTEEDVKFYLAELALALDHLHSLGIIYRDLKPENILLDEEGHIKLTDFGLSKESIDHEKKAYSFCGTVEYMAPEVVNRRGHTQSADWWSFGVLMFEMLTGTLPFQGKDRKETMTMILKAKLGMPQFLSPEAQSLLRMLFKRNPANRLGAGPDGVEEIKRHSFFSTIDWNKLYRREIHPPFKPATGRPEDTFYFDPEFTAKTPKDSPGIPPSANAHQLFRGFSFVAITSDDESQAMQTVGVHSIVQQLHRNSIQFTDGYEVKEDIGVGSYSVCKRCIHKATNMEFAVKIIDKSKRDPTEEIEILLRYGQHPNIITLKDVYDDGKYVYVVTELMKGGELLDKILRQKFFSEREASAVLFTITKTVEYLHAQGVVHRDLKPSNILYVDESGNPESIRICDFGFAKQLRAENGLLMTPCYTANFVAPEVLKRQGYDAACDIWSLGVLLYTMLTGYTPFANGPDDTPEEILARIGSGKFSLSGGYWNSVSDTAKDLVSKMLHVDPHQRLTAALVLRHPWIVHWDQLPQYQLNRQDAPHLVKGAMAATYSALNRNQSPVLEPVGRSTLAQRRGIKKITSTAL
Sequence of Peripheral plasma membrane protein CASK (Homo sapiens) (O14936 whole entry): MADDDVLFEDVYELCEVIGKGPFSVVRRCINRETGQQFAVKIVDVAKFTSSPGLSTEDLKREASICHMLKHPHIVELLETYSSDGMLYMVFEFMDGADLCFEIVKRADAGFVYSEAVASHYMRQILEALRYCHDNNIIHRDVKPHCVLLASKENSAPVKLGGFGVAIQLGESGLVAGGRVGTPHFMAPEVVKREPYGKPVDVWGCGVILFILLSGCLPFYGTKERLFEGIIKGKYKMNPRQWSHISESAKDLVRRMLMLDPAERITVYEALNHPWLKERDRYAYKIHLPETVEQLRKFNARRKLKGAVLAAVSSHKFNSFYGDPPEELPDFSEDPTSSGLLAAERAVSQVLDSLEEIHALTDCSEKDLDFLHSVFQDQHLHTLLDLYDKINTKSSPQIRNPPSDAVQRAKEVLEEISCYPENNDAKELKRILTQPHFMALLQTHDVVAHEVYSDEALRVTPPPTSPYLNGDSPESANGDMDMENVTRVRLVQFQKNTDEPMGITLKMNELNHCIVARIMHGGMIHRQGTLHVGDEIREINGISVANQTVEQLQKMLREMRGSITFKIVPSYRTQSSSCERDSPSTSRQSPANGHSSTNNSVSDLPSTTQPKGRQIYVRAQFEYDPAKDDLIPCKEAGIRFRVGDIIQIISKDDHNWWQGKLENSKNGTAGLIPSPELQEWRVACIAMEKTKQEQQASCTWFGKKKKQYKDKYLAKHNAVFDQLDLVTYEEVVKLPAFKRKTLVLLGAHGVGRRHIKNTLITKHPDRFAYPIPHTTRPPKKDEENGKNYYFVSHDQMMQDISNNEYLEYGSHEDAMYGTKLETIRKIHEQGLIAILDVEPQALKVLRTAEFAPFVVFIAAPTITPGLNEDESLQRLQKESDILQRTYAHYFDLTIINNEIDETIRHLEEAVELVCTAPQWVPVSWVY
Sequence of Serine/threonine-protein kinase D1 (Homo sapiens) (Q15139 whole entry): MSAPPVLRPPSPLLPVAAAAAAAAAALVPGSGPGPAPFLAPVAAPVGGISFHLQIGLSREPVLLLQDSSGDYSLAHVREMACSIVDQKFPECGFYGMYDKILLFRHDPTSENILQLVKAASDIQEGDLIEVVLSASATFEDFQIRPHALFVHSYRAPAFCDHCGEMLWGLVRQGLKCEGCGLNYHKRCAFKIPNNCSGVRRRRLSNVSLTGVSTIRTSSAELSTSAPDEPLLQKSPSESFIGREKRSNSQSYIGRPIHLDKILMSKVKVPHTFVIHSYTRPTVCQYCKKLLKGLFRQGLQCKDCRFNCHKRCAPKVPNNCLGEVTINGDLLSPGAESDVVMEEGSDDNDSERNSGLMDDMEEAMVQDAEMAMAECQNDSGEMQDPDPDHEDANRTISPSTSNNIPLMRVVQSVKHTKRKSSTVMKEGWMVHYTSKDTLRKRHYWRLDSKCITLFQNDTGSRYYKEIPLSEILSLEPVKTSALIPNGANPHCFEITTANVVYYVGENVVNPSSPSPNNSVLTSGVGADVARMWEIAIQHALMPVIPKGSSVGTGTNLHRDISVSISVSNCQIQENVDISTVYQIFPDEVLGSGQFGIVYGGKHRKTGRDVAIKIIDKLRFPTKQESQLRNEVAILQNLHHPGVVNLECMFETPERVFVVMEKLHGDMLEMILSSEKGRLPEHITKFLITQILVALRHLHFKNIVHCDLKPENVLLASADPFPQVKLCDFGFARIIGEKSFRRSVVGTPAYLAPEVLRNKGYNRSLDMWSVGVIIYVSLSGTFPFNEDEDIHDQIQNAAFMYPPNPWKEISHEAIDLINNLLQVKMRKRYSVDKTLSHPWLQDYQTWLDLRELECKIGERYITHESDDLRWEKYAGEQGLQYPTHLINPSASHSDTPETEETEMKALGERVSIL

As to `CN1C(=O)c2sccc2N(C)c2nc(Nc3ccc(S(N)(=O)=O)cc3)ncc21`, the Activity was 15% in [1]; 98% in data set [2]; “Non-Toxic” in data set [5]; 95% in data set [6]; 77% in data set [7]; 95% in data set [8]. Besides, the Activity in data set [9] is 11%; in data set [11] it was “Toxic”; in [12], 84%; in data set [13], 90%; in data set [14], 100%; in [15], 0.9%. In addition, the Activity in the data set with HepG2 [16] is 0.05%; in [17], 70%; in [18] it was 78%; in [20], 76%; in [21], 100%; in [23] it was 4.6%. Further, the outcome in the data set on Mus musculus [3], with Mus musculus [10] and in the data set on Mus musculus [22] was Active. Further, the viability at 3 µM in the data set with HepG2 [4] was 93.1%. In addition, the inhibition result in the data set filed under Homo sapiens and in the data set with Mus musculus [19] was “Active” throughout.

The record behind these values is ChEMBL document CHEMBL5705905, “Pharmacological targeting of kinases MST1 and MST2 augments tissue repair and regeneration” (Sci Transl Med, 2016).
